Only some compounds are listed: those with a hit (about 2.6% of all), similar ones and a draw of the others.
Platelet DG rel: modulates dense granule release in human platelets. human platelet-rich plasma, SFLLRN dense granule ATP release, luminescence. inhibition, %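 (compounds screened at 7.5 µM in platelet-rich plasma)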. actives 0.22% (n = 300,000). AID 1663;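 active = mean replicate score, as percent of positive control, at or above 50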
SENP1 FRET inh: SENP1 (human) catalytic domain inhibition; AID 624204; actives 0.21% (n = 360,000); recombinant SENP1 catalytic domain, CyPet-SUMO1-YPet FRET cleavage; Q9P0U3; inhibition, % at 10 µM;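 active = inhibition at least 30% at 10 µM, raw YFP signal under a set limit, fluorescence ratio 0.5 to 1.5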
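Test system: human SENP1 catalytic domain; medium: Tris pH 8 buffer plus EDTA, NaCl, BME, BSA, NP40, catalase; incubation: 50 min reaction at room temperature; technique: FRET, CFP and YFP emission; controls: no-enzyme low control and enzyme-plus-DMSO high control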
SENP7 inh: blocks the human protease SENP7. Q9BQF6. recombinant SENP7, Z-RLRGG-aminoluciferin luminescence, 40 min. inhibition, % at 5 µM. actives 1.5% (n = 330,000);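 active = inhibition above about 50% at the single test dose, limit read from the data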
Target sequence (Q9BQF6 706-1050 limits assumed): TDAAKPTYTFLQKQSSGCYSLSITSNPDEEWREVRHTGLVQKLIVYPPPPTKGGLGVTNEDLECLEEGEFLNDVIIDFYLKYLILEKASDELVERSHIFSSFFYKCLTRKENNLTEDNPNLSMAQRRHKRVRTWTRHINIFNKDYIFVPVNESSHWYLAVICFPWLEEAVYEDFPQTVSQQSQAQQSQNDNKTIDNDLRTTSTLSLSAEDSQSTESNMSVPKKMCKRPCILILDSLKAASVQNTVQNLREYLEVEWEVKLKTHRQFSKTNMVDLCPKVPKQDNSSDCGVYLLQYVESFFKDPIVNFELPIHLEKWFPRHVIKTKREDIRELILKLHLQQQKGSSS
SENP8 block-1: SENP8 protease inhibition. purified SENP8, Z-RLRGG-aminoluciferin cleavage, luminescence. Q96LD8. actives 1.2% (n = 330,000). inhibition, % at 10 µM; in the data active = inhibition above about 50%
Target sequence (Q96LD8 whole entry, looked up): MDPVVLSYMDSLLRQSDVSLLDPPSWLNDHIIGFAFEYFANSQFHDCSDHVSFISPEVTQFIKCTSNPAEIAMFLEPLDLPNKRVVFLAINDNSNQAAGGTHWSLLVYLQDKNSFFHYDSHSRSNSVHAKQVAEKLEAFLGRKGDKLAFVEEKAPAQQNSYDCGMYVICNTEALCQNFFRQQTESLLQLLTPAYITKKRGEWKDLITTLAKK
SENP6 block: SENP6 protease inhibition; Recombinant SENP6 catalytic domain, aminoluciferin luminescence; inhibition, % at 10 µM; actives 1.8% (n = 330,000); AID 2599; Q9GZR1;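 active = inhibition above about 50% at the single tested dose, limit read from the data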
SENP8 block-2: inhibitors of human SENP8 protease; Q96LD8; recombinant SENP8, Nedd8 substrate fluorescence; inhibition, % at 20 µM; actives 0.64% (n = 360,000); in the data active = inhibition mostly above about 40%, no sharp cut-off; inactive = mostly below about 27%
SENP8 conf: human SENP8 inhibition, confirmed | actives 40% (n = 6,200) | shares compounds with SENP7 inh | AID 488912 | inhibition, % at 12.5 µM | Recombinant SENP8, Z-RLRGG-aminoluciferin luminescence, 60 min;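 active = mean inhibition across replicates above about 50%, limit read from the data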
SENP6 confirm: human SENP6 inhibition, confirmed. inhibition, % at 12.5 µM. recombinant SENP6, Z-RLRGG-aminoluciferin luminescence. AID 488915. actives 58% (n = 6,200). shares compounds with SENP7 inh
SENP7 confirm: human SENP7 inhibition, confirmed; shares compounds with SENP7 inh; recombinant SENP7, Z-RLRGG-aminoluciferin luminescence, 40 min; inhibition, % at 12.5 µM; actives 69% (n = 6,200)
Casp3 select: caspase-3 inhibition (SENP selectivity assay); shares compounds with SENP7 inh; actives 60% (n = 6,200); AID 488918; purified caspase-3, Z-DEVD-aminoluciferin luminescence, 60 min; inhibition, % at 12.5 µM;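 active = mean inhibition above about 50%, limit read from the data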
Luc interf: counter-screen for SENP inhibitors: luminescence interference | shares compounds with SENP7 inh | Pre-incubated SENP8/Z-RLRGG-aminoluciferin, luciferase luminescence interference | inhibition, % at 12.5 µM | actives 39% (n = 6,200) | AID 488919;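 active = mean inhibition above about 50% when retested at one dose, limit read from the data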
Large screens that a line does not name were inactive (follow-up assays come after a bar, where shown).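 The calls were made as follows, unless noted: active = mean inhibition above about 50% in the one-dose retest (limit read from the data); inactive = the rest.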

COC(=O)C(C(C)=O)C1=C/C(=N\S(=O)(=O)c2ccc(C)cc2)c2ccccc2C1=O (stereo not given)	none
CC(C)CC1NC(=O)C(CC(C)C)N(CO)C1=O (stereo not given)	none (no result: Platelet DG rel, SENP7 inh, SENP8 block-1, SENP6 block)
CCCCN(C)C(=O)c1cc2cc3ccc(OC)cc3nc2s1	SENP7 inh 95, SENP8 block-1 91, SENP6 block 91 | SENP8 conf 91 | SENP6 confirm 97 | SENP7 confirm 101 | Casp3 select 96 | Luc interf 54
O=C(O)c1cc(-c2ccc3c(c2)OCCO3)n[nH]1	none
N=c1oc2cc(O)ccc2cc1C(=O)Nc1ccc(Br)cc1	SENP8 block-1 77, SENP6 block 86 | SENP8 conf inactive | SENP6 confirm inactive | SENP7 confirm inactive | Casp3 select inactive | Luc interf inactive
Cc1ccc(OC/C(O)=C(\C#N)c2nc3ccccc3s2)cc1	SENP8 block-1 76, SENP6 block 70 | SENP8 conf 78 | SENP6 confirm 80 | SENP7 confirm 76 | Casp3 select 75 | Luc interf inactive
Cc1nc(-c2ccccc2)sc1C(=O)O	none
Fc1ccc(-c2nc(-c3cccs3)[nH]c2-c2ccc(F)cc2)cc1	none
CS(=O)(=O)c1ccc2nc(NC(=O)c3ccccc3)sc2c1	SENP7 inh 88, SENP8 block-1 78, SENP6 block 88 | SENP8 conf inactive | SENP6 confirm 80 | SENP7 confirm 94 | Casp3 select 88 | Luc interf inactive
Clc1ccc(C2=Nc3cc(Cl)ccc3OC2)cc1	SENP7 inh 81.3, SENP8 block-1 75.8, SENP6 block 81.3 | SENP8 conf inactive | SENP6 confirm inactive | SENP7 confirm inactive | Casp3 select inactive | Luc interf inactive
CC(CC(=O)Nc1ccc2c(c1)c(=O)n(C)n2Cc1ccc(Cl)cc1)C(F)(F)F (stereo not given)	none (no result: Platelet DG rel, SENP7 inh, SENP8 block-1, SENP6 block)
CCCn1c(O)c(N=Nc2ccc3ccccc3n2)c2ccccc21	SENP7 inh 92.8, SENP8 block-1 85.2, SENP6 block 95.3 | SENP8 conf inactive | SENP6 confirm 57.4 | SENP7 confirm 61.2 | Casp3 select 70.2 | Luc interf inactive
O=C(CCCN1C(=O)/C(=C/c2ccc3c(c2)OCO3)SC1=S)Nc1ccc(C(=O)O)cc1	SENP7 inh 78, SENP8 block-1 86, SENP6 block 93 | SENP8 conf inactive | SENP6 confirm inactive | SENP7 confirm inactive | Casp3 select inactive | Luc interf inactive
COc1cccc(NC(=O)CN(C)C(=O)c2ccc(Cl)c(S(=O)(=O)N3CCCCCC3)c2)c1	none (no result: Platelet DG rel)
COc1ccc(-c2nc(-c3ccccn3)no2)cc1	Platelet DG rel 61, SENP7 inh 100, SENP8 block-1 97, SENP6 block 98 | SENP8 conf inactive | SENP6 confirm 101 | SENP7 confirm 104 | Casp3 select 100 | Luc interf 98
COc1ccc(-c2cc(C(=O)Nc3cccc(O)c3)no2)cc1	SENP7 inh 99, SENP8 block-1 93, SENP6 block 97 | SENP8 conf 93 | SENP6 confirm 94 | SENP7 confirm 101 | Casp3 select 95 | Luc interf 57
CCN(CC(=O)NCC1CCCO1)S(=O)(=O)c1ccc2ccccc2c1 (stereo not given)	none
O=[N+]([O-])c1cccc(/C=C/c2nc[nH]c2[N+](=O)[O-])c1	SENP8 block-1 57, SENP6 block 70 | SENP8 conf inactive | SENP6 confirm inactive | SENP7 confirm inactive | Casp3 select inactive | Luc interf inactive
FC(F)Oc1ccc(NC(=S)NCc2ccccc2)cc1	none
Cc1cc(C(=O)NNC(=O)NC(C)C)no1	none
Cc1cc(NC(=O)c2ccc3sc([C@@H]4O[C@H](CO)[C@H](O)[C@H](O)[C@H]4O)nc3c2)n(C)n1	none (no result: Platelet DG rel, SENP7 inh, SENP8 block-1, SENP6 block)
CC(C)OC(=O)CSc1nnc(CNc2ccc(Cl)cc2)n1C	none
CC(=O)Nc1ccc(-c2nc3cc(Cl)ccc3o2)cc1	SENP7 inh 59, SENP6 block 57 | SENP8 conf inactive | SENP6 confirm inactive | SENP7 confirm 53 | Casp3 select inactive | Luc interf inactive
O=C(NC(=S)Nc1ccc(S(=O)(=O)Nc2nccs2)cc1)c1cccnc1	none
Cc1cc(NC(=O)CSc2ccc(-c3nc4cc(C)c(C)cc4[nH]3)cn2)no1	SENP7 inh 51 | SENP8 conf inactive | SENP6 confirm inactive | SENP7 confirm inactive | Casp3 select inactive | Luc interf inactive
O=C(COC(=O)c1cccc(S(=O)(=O)N2CCc3ccccc3C2)c1)NCc1ccco1	none
COC(=O)c1sc(-c2ccc(Cl)cc2)cc1N	SENP7 inh 67.5, SENP8 block-1 63.3, SENP6 block 81.3 | SENP8 conf 53.6 | SENP6 confirm 68.8 | SENP7 confirm 91.4 | Casp3 select inactive | Luc interf inactive
COc1ccccc1CNC(=O)COc1ccccc1C(=O)c1cnn(-c2ccccc2)c1	SENP6 block 50.7 (no result: Platelet DG rel) | SENP8 conf inactive | SENP6 confirm inactive | SENP7 confirm 60.6 | Casp3 select inactive | Luc interf inactive
O=S(=O)(NCc1ccc(F)cc1)c1ccc(Br)cc1Br	none (no result: Platelet DG rel)
CC(C)C1/C(=N/O)CC(c2ccccc2)NC1c1ccccc1 (stereo not given)	none
COc1ccc2nc(NC(=O)Nc3ccccc3OC)sc2c1	SENP7 inh 93, SENP6 block 81 | SENP8 conf inactive | SENP6 confirm inactive | SENP7 confirm inactive | Casp3 select 64 | Luc interf inactive
CCc1nc2ccc(C(=O)N(CC)CCN(C)C)cn2c1N(C=O)CCC(C)C	none (no result: Platelet DG rel, SENP7 inh, SENP8 block-1, SENP6 block)
O=C(Cn1c2c(c(-c3ccccc3Cl)cc1=O)CCC2)NCCCN1CCOCC1	none
CCCN(CCC)C(C)C(=O)NCC1(c2ccccc2)CCCC1 (stereo not given)	none
Cc1cc(C)cc(N(CC(=O)NC(C)(C)C)C(=O)CNC(=O)c2cccs2)c1	none
N#Cc1ccccc1OCC(=O)Nc1nnc(C2CC2)s1	none (no result: Platelet DG rel)
N#Cc1ccccc1CSc1ccc(-c2nc3ccccc3[nH]2)cn1	SENP6 block 64 | SENP8 conf 67 | SENP6 confirm 63 | SENP7 confirm 80 | Casp3 select inactive | Luc interf 53

Bioassay records deposited in PubChem by several laboratories.
